Converted amounts (≈) assume the structure as drawn. The source made the active and inactive calls. The calls are words filed in the database; no cut-off is given here.
What was measured:
[1] = target: T1, Quinolone resistance protein NorA (Staphylococcus aureus) (UniProt P0A0J7); assay: Inhibition of NorA in Staphylococcus aureus SA-1199B expressing GrlA A116E mutant assessed as reduction in EtBr efflux at 50 uM incubated for 5 mins by fluorescence based assay
T1 sequence (whole entry): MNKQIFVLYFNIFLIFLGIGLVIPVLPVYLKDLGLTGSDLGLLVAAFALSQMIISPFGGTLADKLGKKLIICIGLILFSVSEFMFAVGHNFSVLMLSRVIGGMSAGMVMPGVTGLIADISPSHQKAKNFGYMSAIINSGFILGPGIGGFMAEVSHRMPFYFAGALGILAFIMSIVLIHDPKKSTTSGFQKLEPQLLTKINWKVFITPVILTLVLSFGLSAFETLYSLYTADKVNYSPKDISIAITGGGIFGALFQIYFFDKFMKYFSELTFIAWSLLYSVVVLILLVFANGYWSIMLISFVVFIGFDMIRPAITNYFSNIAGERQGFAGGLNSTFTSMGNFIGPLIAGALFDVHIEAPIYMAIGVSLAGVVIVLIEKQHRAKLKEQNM
Outline: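 Cells were grown overnight in cation-supplemented Mueller-Hinton broth at 35 °C and subcultured to OD600 0.7–0.8. They were loaded at OD600 0.8 with 25 µM EtBr plus 100 µM CCCP (final) for 20 min at room temperature. Cells were then resuspended in fresh broth with or without compound, 50 µM for the single-point screen or a concentration series for IC50. Fluorescence (ex 485/em 645 nm) was read for 5 min. Inhibition was calculated from the fluorescence decrease versus untreated cells. Biological triplicate, each run twice.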

[2] = tested on: Staphylococcus aureus; assay: Antimicrobial activity against Staphylococcus aureus SA-1199B expressing wild type norA and co-expressing GrlA A116E mutant by microdilution method; type: organism-based; conditions: in vivo
Outline: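 CLSI broth microdilution MIC of the compound alone. Strains: SA-K1902 (norA deleted), SA-K2378 (SA-K1902 carrying norA plus its promoter on multicopy plasmid pCU1), SA-1199B (norA overexpressing, GrlA A116E).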

[3] = target: T1, Quinolone resistance protein NorA (Staphylococcus aureus); assay: Inhibition of NorA in Staphylococcus aureus SA-1199B expressing GrlA A116E mutant assessed as minimal potentiating drug concentration causing 8 fold reduction in ciprofloxacin MIC by microdilution method based Checkerboard assay
[4] = tested on: Staphylococcus aureus; assay: Synergistic potentiation of ciprofloxacin-induced antimicrobial activity against wild type Staphylococcus aureus ATCC 25923 at 0.78 to 100 ug/ml by microdilution method based Checkerboard assay; type: functional, organism-based
[5] = tested on: Staphylococcus aureus; assay: Synergistic potentiation of ciprofloxacin-induced antimicrobial activity against Staphylococcus aureus SA-1199 at 0.78 to 100 ug/ml by microdilution method based Checkerboard assay; type: functional, organism-based
[6] = target: T1, Quinolone resistance protein NorA (Staphylococcus aureus); assay: Inhibition of NorA in Staphylococcus aureus SA-1199B expressing GrlA A116E mutant assessed as synergistic potentiation of ciprofloxacin-induced antimicrobial activity at 0.78 to 100 ug/ml by microdilution method based Checkerboard assay
[7] = target: T1, Quinolone resistance protein NorA (Staphylococcus aureus); assay: Inhibition of NorA in Staphylococcus aureus SA-1199B expressing GrlA A116E mutant assessed as synergistic potentiation of ciprofloxacin-induced antimicrobial activity by measuring reduction in ciprofloxacin MIC at 0.78 ug/ml by microdilution method based Checkerboard assay
[8] = target: T1, Quinolone resistance protein NorA (Staphylococcus aureus); assay: Inhibition of NorA in Staphylococcus aureus SA-K2378 assessed as synergistic potentiation of ciprofloxacin-induced antimicrobial activity at 0.78 to 100 ug/ml by microdilution method based Checkerboard assay
[9] = tested on: Staphylococcus aureus; assay: Synergistic potentiation of ciprofloxacin-induced antimicrobial activity against norA deleted Staphylococcus aureus SA-K1902 at 0.78 to 100 ug/ml by microdilution method based Checkerboard assay; type: functional, organism-based
[10] = Cytotoxicity in human HepG2 cells assessed as reduction in cell viability incubated for 24 hrs by ATP bioluminescence assay; type: cell-based
Outline: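 Cells were grown to confluence overnight in RPMI 1640 with 10% heat-inactivated fetal calf serum, penicillin and streptomycin. Monolayers were exposed for 24 h at 37 °C to scalar concentrations (0-250 µg/mL). Viability was read by ATP bioluminescence, each concentration in triplicate. CC50 is the concentration reducing cell number by 50% versus untreated controls.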

[11] = tested on: Staphylococcus aureus; assay: Antimicrobial activity against Staphylococcus aureus ATCC 25923 by microdilution method; type: organism-based; conditions: in vivo
Outline: (§1)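 Broth microdilution MIC per CLSI guidelines. ATCC 25923 is norA wild-type. SA-1199B overexpresses norA and carries an A116E GrlA substitution.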

[12] = Selectivity index, ratio of CC50 for human HepG2 cells to inhibition of NorA in Staphylococcus aureus SA-1199B expressing GrlA A116E mutant assessed as minimal potentiating drug concentration causing 8 fold reduction in ciprofloxacin MIC by microdilution method based Checkerboard assay; type: toxicity; conditions: read-out: Selectivity Index
Outline: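 CC50 cells (HepG2 for […], THP-1 for […]) were grown to confluence in RPMI 1640 with 10% FCS, penicillin and streptomycin. They were exposed 24 h at 37 °C to 0–250 µg/mL. Viability was read by ATP bioluminescence, triplicate. CC50 is the concentration reducing cell number 50% versus untreated.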

[13] = tested on: Staphylococcus aureus; assay: Antimicrobial activity against Staphylococcus aureus SA-1199B expressing wild type norA by microdilution method; type: organism-based; conditions: in vivo; outline: as §1
[14] = tested on: Staphylococcus aureus; assay: Induction of membrane depolarization in Staphylococcus aureus SA-1199B expressing wild type norA at 1 ug/ml incubated for 30 mikns by DiOC2(3) fluorescent probe based cytofluorimetry; type: organism-based; conditions: in the assay text read “overexpressing norA” for “expressing wild type norA”
Outline: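 SA-1199B was grown in MHB at 37 °C to OD600 0.6, washed, and diluted to 1×10^6 CFU/mL in filtered PBS. DiOC2(3) was added at 30 µM final, and compound at 1, 5 or 10 µg/mL for 30 min. CCCP 5 µM final served as positive control. Flow cytometry with 488 nm excitation gave a red/green ratio normalized to the DiOC2(3) blank, expressed as % depolarized versus drug-free control.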

[15] = tested on: Staphylococcus aureus; assay: Synergistic potentiation of EtBr-induced antimicrobial activity against mepA deficient Staphylococcus aureus SA-K2885 at 0.78 to 100 ug/ml by microdilution method based Checkerboard assay; type: organism-based; conditions: in vivo
Outline: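 Checkerboard combination of EtBr with compound, using broth microdilution MICs. SA-K2886 (norA-deleted, pALC2073-mepA) and SA-K2885 (norA-deleted, empty pALC2073) were run with 0.05 µg/mL tetracycline in all experiments to induce the xyl/tetO promoter.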

[16] = target: Cytochrome P450 3A4 (Homo sapiens, UniProt P08684); assay: Inhibition of human recombinant CYP3A4 at 1 uM using beetle D-luciferin as substrate by CYP450-Glo assay; type: ADME; conditions: recombinant enzyme
Outline: (§2)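 Luminescent P450-Glo assay in which recombinant human CYP3A4 or CYP2D6 converts a beetle D-luciferin derivative to D-luciferin. Compound was tested at 1 and 10 µM.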

[17] = target: T2, Cytochrome P450 2D6 (Homo sapiens, UniProt P10635); assay: Inhibition of human recombinant CYP2D6 at 10 uM using beetle D-luciferin as substrate by CYP450-Glo assay; type: ADME; conditions: recombinant enzyme; outline: as §2
[18] = target: T2, Cytochrome P450 2D6; assay: Inhibition of human recombinant CYP2D6 at 1 uM using beetle D-luciferin as substrate by CYP450-Glo assay; type: ADME; conditions: recombinant enzyme; outline: as §2

T2 sequence (P10635 whole entry): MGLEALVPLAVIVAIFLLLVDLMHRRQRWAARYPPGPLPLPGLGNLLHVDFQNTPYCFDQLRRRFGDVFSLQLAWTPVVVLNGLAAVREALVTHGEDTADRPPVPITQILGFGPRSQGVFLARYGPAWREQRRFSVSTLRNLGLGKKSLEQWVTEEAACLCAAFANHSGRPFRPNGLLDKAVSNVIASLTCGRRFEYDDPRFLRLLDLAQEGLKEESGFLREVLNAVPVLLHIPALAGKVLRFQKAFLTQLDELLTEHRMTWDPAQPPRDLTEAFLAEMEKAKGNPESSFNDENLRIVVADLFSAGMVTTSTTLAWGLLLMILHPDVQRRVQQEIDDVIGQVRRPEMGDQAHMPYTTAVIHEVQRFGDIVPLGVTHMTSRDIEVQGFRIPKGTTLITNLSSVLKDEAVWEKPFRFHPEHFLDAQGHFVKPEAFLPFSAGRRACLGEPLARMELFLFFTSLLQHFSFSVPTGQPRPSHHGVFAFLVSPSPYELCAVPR
Chain of Cytochrome P450 3A4 (P08684 whole entry): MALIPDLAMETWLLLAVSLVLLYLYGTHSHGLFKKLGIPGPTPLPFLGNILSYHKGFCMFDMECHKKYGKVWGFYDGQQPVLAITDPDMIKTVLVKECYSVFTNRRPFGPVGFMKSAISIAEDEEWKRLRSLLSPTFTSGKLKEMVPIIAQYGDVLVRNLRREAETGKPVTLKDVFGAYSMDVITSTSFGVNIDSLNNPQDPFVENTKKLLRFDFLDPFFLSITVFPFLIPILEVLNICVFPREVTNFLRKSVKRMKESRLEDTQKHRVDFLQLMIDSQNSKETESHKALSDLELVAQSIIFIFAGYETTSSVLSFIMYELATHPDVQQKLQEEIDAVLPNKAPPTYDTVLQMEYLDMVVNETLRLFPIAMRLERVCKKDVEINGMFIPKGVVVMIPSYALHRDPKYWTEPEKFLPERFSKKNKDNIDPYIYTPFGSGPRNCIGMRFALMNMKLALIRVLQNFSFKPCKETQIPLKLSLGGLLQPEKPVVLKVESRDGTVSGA

| Structure (SMILES) | inhibition [1] | MIC [2] | Activity [3] | synergistic potentiation of ciprofloxacin activity [4] | inhibition [5] | inhibition [6] | fold change (FC) [7] | inhibition [8] | Activity [9] | CC50 at 24 h [10] | MIC [11] | selectivity ratio [12] | MIC [13] | Activity [14] | Activity [15] | inhibition (INH) [16] | inhibition (INH) [17] | inhibition (INH) [18] |
| --- | --- | --- | --- | --- | --- | --- | --- | --- | --- | --- | --- | --- | --- | --- | --- | --- | --- | --- |
| CCCOc1ccc(-c2cc(OCCN3CCCCC3)c3cc(OC)ccc3n2)cc1 | 97.6% | 238 µM (≈ 100 µg/mL) | 0.78 µg/mL | Active | Active | Active | 8 | Active | inactive | 42 µg/mL (≈ 99.9 µM) | 50 µg/mL (≈ 119 µM) | 50 | > 100 µg/mL | < 10% | Non-Toxic | Not Active | Active | Not Active |
| CCCOc1ccc(-c2cc(OCCN3CCc4cc(OC)c(OC)cc4C3)c3cc(OC)c(OC)cc3n2)cc1 | 94.1% | > 179 µM | 0.78 µg/mL | Active | Active | Active | 8 | Active | inactive | 74 µg/mL (≈ 132 µM) | > 100 µg/mL | 95 | > 100 µg/mL | < 20% | Non-Toxic | Not Active | Active | Not Active |

From ChEMBL document CHEMBL4145675, “2-Phenylquinoline S. aureus NorA Efflux Pump Inhibitors: Evaluation of the Importance of Methoxy Group Introduction” (J Med Chem, 2018)
